This note sets out measurements from ChEMBL document CHEMBL1132600.

SMILES strings stand for the structures.

In one assay the target is T1, Fatty-acid amide hydrolase 1 (Rattus norvegicus) (UniProt P97612).
T1 sequence (whole entry): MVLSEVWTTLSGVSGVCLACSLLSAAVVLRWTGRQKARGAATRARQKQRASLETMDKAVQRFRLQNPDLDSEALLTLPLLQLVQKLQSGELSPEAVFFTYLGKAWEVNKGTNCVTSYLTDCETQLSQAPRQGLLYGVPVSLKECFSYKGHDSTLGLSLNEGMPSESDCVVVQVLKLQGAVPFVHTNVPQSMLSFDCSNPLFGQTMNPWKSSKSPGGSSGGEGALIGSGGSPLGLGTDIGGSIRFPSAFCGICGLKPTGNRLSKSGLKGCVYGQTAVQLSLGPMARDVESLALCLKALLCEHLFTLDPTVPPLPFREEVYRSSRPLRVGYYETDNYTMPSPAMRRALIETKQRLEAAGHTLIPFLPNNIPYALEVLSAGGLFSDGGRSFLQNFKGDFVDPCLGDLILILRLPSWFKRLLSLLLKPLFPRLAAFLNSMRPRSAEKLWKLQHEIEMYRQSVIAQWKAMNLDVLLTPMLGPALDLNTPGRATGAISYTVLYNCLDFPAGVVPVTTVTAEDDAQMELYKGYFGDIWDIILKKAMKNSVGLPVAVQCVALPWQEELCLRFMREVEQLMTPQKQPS
In words: Tested for hydrolysis by rat brain microsomal anandamide amidohydrolase (AAH). Summed up: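 Substrate at 100 μM (final) with 150 μg rat brain microsomal protein in 50 mM Tris·HCl, 1 mM EDTA, 0.1% BSA, pH 7.4, 37 °C, 15 min with shaking. Stopped with acetonitrile. Products quantified by RP-HPLC: arachidonic acid at 204 nm, or ethanolamine-type amine by OPA precolumn derivatization at 230 nm. Substrate-free blank subtracted. Four experiments in duplicate.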
`CCCCC/C=C\C/C=C\C/C=C\C/C=C\CCCC(=O)N[C@@H](C)CC`: the Rate of hydrolysis (nM min-1 mg-1) stood at 0.082 and the Relative rate of hydrolysis amounted to 6.3%. Taken in the same sequence, the figures for `CCCCC/C=C\C/C=C\C/C=C\C/C=C\CCCC(=O)N(C)CCO` were 0 and 0%. Taken in the same sequence, the figures for `CCCCC/C=C\C/C=C\C/C=C\C/C=C\CCCC(=O)OC(CO)CO` were 3.27 and 251%. Taken in the same sequence, the figures for `CCCCC/C=C\C/C=C\C/C=C\C/C=C\CCCC(=O)NCC(C)C` were 0.025 and 2%.

In turn, `CCCCC/C=C\C/C=C\CCCCCCCC(=O)NCCO` gave a Rate of hydrolysis (nM min-1 mg-1) of 0.98. Take `CCCCCCCC/C=C\CCCCCCCC(=O)NCCO`: the Rate of hydrolysis (nM min-1 mg-1) worked out at 0.79 and the Relative rate of hydrolysis was 61.1%.

`CCCCC/C=C\C/C=C\C/C=C\C/C=C\CCC(C)(C)C(=O)NCCO` displayed a Rate of hydrolysis (nM min-1 mg-1) of 0.0094 and a Relative rate of hydrolysis of 0.7%. Taken in the same sequence, the figures for `CCCCC/C=C\C/C=C\C/C=C\C/C=C\CCCC(=O)Nc1ccccc1O` were 2.51 and 193%. For `CCCCC/C=C\C/C=C\C/C=C\C/C=C\CCCC(=O)OCC(O)CO` (stereo not drawn) the same measures were 3.43 and 264%. Take `CCCCC/C=C\C/C=C\C/C=C\C/C=C\CCCC(=O)N(CCO)CCO`: the Rate of hydrolysis (nM min-1 mg-1) was determined as 0.

Turning to `CCCCC/C=C\C/C=C\C/C=C\C/C=C\CCCC(=O)NC(C)(C)CO`, the Rate of hydrolysis (nM min-1 mg-1) amounted to 0.056 and the Relative rate of hydrolysis worked out at 4.3%. Taken in the same sequence, the figures for `CCCCC/C=C\C/C=C\C/C=C\C/C=C\CCCC(=O)Nc1cccc(O)c1` were 1.98 and 152%.

The compound `CCCCC/C=C\C/C=C\C/C=C\C/C=C\CCCC(=O)NC1CCC(O)CC1` (stereo not drawn) yielded a Rate of hydrolysis (nM min-1 mg-1) of 0.299 and a Relative rate of hydrolysis of 2%. Taken in the same sequence, the figures for `CCCCC/C=C\C/C=C\C/C=C\C/C=C\CCCC(=O)NC[C@H](C)O` were 0.273 and 21%. For `CCCCCCCCCCCCCCCCCC(=O)NCCO` the same measures were 0.2 and 15%.

Compound `CCCCC/C=C\C/C=C\C/C=C\C/C=C\CCCC(=O)NCCO` showed a Rate of hydrolysis (nM min-1 mg-1) of 1.3. Regarding `CCCCCCCC/C=C\CCCCCCCC(=O)N[C@@H](C)CO`, the Rate of hydrolysis (nM min-1 mg-1) was found to be 0.47 and the Relative rate of hydrolysis was determined as 3.6%. Taken in the same sequence, the figures for `CCCCC/C=C\C/C=C\CCCCCCCC(=O)N[C@@H](C)CO` were 0.27 and 20.5%.

`CCCCC/C=C\C/C=C\C/C=C\C/C=C\CCCC(=O)N[C@H](C)CC` yielded a Rate of hydrolysis (nM min-1 mg-1) of 0 and a Relative rate of hydrolysis of 0%. As for `CCCCC/C=C\C/C=C\C/C=C\C/C=C\CCCC(N)=O`, the Rate of hydrolysis (nM min-1 mg-1) is 2.85 and the Relative rate of hydrolysis is 219%. Taken in the same sequence, the figures for `CCCCC/C=C\C/C=C\C/C=C\C/C=C\CCCC(=O)NCCF` were 1.65 and 127%. For `CCCCC/C=C\C/C=C\C/C=C\C/C=C\CCCC(=O)NC[C@@H](C)O` the same measures were 1.58 and 121%. Take `CCCCC/C=C\C/C=C\C/C=C\C/C=C\CCCC(=O)Nc1ccc(O)cc1`: the Rate of hydrolysis (nM min-1 mg-1) stood at 0.208 and the Relative rate of hydrolysis is 16%. Regarding `CCCCC/C=C\C/C=C\C/C=C\C/C=C\CCCC(=O)N[C@H](C)CO`, the Rate of hydrolysis (nM min-1 mg-1) is 0.03.

Consider `CCCCC/C=C\C/C=C\C/C=C\C/C=C\CCCC(=O)N[C@@H](C)CO`, for which the Rate of hydrolysis (nM min-1 mg-1) turned out to be 0.299. `CCCCC/C=C\C/C=C\C/C=C\C/C=C\CCCC(=O)NC(C)(C)C`: the Rate of hydrolysis (nM min-1 mg-1) came to 0.022 and the Relative rate of hydrolysis was found to be 1.8%. For `CCCCC/C=C\C/C=C\C/C=C\C/C=C\CCCC(=O)Nc1ccc(CO)cc1` the same measures were 0 and 0%.

Tested on in a further assay: not listed separately
The assay can be described thus: Ratio of Vmax value and Km value of the compound. Summed up: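 Sprague–Dawley rat brain microsomes (105000g pellet) at 0.3 mg/mL protein, 37 °C, pH 7.4, BSA as carrier. Varied substrate concentrations, sampled at least four times within the linear initial range. Arachidonic acid formed measured by RP-HPLC (UV 204 nm, calibration curve). Initial velocity vs substrate concentration fitted to Michaelis–Menten.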
Consider `CCCCC/C=C\C/C=C\C/C=C\C/C=C\CCCC(=O)Nc1ccccc1O`, for which the Vmax / Km (ml min-1 kg-1) is 0.43.

For the compound `CCCCC/C=C\C/C=C\C/C=C\C/C=C\CCCC(N)=O`, the Vmax / Km (ml min-1 mg-1) was found to be 1.24. Turning to `CCCCC/C=C\C/C=C\C/C=C\C/C=C\CCCC(=O)N[C@H](C)CO`, the Vmax / Km (ml min-1 kg-1) amounted to 0.011.

With `CCCCC/C=C\C/C=C\C/C=C\C/C=C\CCCC(=O)N[C@@H](C)CO`, the Vmax / Km (ml min-1 kg-1) turned out to be 0.049.
